The results in this text go back to ChEMBL document CHEMBL4411265, “Bioactive Pentacyclic Triterpenes from the Root Bark Extract of Myrianthus arboreus, a Species Used Traditionally to Treat Type-2 Diabetes” (J Nat Prod, 2018).

SMILES strings stand for the structures.

In data set [1] the target is T1, Glycogen synthase kinase-3 (Homo sapiens) (UniProt P49840+P49841). Nature of the data set: Activation of GSK3 phosphorylation in human HepG2 cells at MNTD after 18 hrs by Western blot analysis relative to control. The data set is classed as cell-based. In a few lines:
(§1)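 Confluent H4IIE rat hepatoma cells (DMEM, 10% FBS) or HepG2 human hepatoma cells (DMEM/F12, 10% FBS) exposed 18 h to samples at maximal nontoxic concentration, 0.1% DMSO vehicle; RIPA lysates, 40 μg protein by SDS-PAGE, nitrocellulose blotting, 5% milk block. Antibodies against p-Akt Thr308/Akt, p-AMPKα Thr172/AMPK, p-GSK-3 Ser9/GSK-3, HRP secondary, ECL detection. Phospho/total ratio relative to DMSO; three independent passages.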
On the technique in general: Immunoblotting shows a protein as a band on a membrane.

Data set [2] deals with RAC-alpha serine/threonine-protein kinase (Rattus norvegicus) (UniProt P47196). The data set is described as follows: Activation of Akt in rat […] cells assessed as increase in ratio of phosphorylated Akt to total AKt level at MNTD after 18 hrs by Western blot analysis relative to control. The class given is cell-based. In a few lines: as §1
Sequence of RAC-alpha serine/threonine-protein kinase (Rattus norvegicus) (P47196 whole entry): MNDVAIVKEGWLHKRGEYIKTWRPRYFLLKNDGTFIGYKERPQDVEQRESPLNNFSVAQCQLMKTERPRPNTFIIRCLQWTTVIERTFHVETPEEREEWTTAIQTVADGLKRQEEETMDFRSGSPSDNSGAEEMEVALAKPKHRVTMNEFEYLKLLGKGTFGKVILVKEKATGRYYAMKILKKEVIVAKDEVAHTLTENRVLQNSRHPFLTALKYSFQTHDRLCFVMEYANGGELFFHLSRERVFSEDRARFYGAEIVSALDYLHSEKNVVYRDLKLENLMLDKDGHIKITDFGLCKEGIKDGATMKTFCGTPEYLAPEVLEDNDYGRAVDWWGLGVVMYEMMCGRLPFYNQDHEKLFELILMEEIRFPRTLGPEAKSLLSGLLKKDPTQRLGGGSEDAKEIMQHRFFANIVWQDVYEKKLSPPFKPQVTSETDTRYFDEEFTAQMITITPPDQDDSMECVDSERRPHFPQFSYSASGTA
The target in data set [3] is T2, Glycogen [starch] synthase, liver (Homo sapiens) (UniProt P54840).
T2 sequence (whole entry): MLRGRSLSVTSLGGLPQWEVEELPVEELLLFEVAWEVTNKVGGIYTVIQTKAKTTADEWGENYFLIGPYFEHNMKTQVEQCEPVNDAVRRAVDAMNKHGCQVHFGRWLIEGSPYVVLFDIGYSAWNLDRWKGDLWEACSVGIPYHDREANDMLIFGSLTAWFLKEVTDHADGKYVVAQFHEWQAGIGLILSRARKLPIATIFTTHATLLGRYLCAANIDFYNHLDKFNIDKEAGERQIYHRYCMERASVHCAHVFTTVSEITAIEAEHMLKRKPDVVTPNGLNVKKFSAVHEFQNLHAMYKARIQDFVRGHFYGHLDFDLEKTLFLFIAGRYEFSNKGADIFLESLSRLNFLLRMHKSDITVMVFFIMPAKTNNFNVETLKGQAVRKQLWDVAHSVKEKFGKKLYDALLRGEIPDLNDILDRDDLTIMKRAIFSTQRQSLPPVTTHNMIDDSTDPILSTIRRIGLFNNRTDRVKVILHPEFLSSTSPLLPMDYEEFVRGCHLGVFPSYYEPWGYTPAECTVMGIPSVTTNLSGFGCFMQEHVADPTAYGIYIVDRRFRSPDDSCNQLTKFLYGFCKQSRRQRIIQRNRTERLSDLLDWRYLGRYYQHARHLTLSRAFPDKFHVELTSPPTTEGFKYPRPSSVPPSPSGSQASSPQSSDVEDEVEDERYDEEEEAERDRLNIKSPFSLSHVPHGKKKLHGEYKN
The data set is described as follows: Activation of insulin-stimulated glycogen synthase in human HepG2 cells at MNTD using [U-14C]UDP glucose as substrate preincubated for 18 hrs followed by insulin stimulation and measured after 15 mins by beta-counting method relative to control. The class given is cell-based.

For the next data set, the species on record is Rattus norvegicus. Nature of the data set: Activation of AMPK in rat […] cells assessed as increase AMPK phosphorylation at MNTD after 18 hrs by Western blot analysis relative to control. The class given is cell-based. Summed up:
as §1

In data set [4] the target is T3, Glucose-6-phosphatase catalytic subunit 1 (Rattus norvegicus) (UniProt P43428).
T3 sequence (whole entry): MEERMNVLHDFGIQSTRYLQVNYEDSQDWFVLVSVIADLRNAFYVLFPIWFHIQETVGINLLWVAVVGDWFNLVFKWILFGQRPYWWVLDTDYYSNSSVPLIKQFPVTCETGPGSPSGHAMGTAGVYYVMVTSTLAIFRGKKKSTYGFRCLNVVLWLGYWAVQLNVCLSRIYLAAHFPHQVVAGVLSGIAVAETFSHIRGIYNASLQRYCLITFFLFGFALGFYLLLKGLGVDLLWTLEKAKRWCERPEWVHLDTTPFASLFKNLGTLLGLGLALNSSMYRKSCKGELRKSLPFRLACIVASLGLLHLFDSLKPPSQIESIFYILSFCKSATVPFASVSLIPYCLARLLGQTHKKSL
Nature of the data set: Inhibition of glucose-6-phosphatase in rat […] cells at MNTD using glucose-6-phosphate as substrate preincubated overnight followed by substrate addition and measured after 40 mins relative to control. The data set is classed as cell-based. In a few lines:
(§2)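 H4IIE rat hepatoma cells at 90% confluence treated overnight at maximal nontoxic concentration, 0.1% DMSO vehicle. Lysis in phosphate buffer with 0.05% Triton; lysate incubated with glucose-6-phosphate buffer 40 min at 37 °C. Released glucose read by glucose kit against standard curve, normalized to BCA protein; percent change from vehicle. Means of three experiments in triplicate.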

Data set [5] addresses T4, Glucose-6-phosphatase catalytic subunit 1 (Rattus norvegicus, UniProt P43428).
T4 sequence (P43428 whole entry): T3 sequence (whole entry)
Nature of the data set: Inhibition of glucose-6-phosphatase in rat H42E cells using glucose-6-phosphate as substrate preincubated overnight followed by substrate addition and measured after 40 mins. The data set is classed as cell-based. Summed up:
as §2

The target of data set [6] is T5, Glycogen [starch] synthase, liver (Homo sapiens, UniProt P54840).
T5 sequence (P54840 whole entry): T2 sequence (whole entry)
The data set is described as follows: Activation of insulin-stimulated glycogen synthase in human HepG2 cells using [U-14C]UDP glucose as substrate preincubated for 18 hrs followed by insulin stimulation and measured after 15 mins by beta-counting method. The class given is cell-based.

Data set [7] is described as follows: Solubility of the compound in DMSO. The data set is classed as physicochemical.
Data set [8] addresses T1, Glycogen synthase kinase-3 (Homo sapiens). The data set is described as follows: Activation of GSK3 in human HepG2 cells assessed as increase in ratio of phosphorylated GSK3 to total GSK3 level at MNTD after 18 hrs by Western blot analysis relative to control. The class given is cell-based. In a few lines: as §1

In general, inhibition refers to the relative decrease from the control value, in per cent. The low end stands for little suppression, the high end for strong suppression. For orientation: IC50 means the midpoint of a concentration-inhibition curve. A higher IC50 goes with lower potency. What is called EC50 is the concentration at which the effect is half-maximal.

T1 sequence (P49840 whole entry, looked up): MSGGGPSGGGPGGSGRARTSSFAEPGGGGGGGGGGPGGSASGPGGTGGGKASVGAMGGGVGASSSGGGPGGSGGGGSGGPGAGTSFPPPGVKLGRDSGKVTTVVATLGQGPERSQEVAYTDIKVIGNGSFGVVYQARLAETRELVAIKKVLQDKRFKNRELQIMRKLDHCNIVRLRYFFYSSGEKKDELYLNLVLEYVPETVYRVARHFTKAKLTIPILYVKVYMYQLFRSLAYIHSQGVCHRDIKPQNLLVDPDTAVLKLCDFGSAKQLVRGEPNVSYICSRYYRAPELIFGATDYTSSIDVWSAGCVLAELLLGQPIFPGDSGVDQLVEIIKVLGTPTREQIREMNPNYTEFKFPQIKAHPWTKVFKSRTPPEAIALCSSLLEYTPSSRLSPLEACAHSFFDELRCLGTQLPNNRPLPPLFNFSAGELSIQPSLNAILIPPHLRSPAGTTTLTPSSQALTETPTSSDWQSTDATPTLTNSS
T1 sequence (P49841 whole entry, looked up): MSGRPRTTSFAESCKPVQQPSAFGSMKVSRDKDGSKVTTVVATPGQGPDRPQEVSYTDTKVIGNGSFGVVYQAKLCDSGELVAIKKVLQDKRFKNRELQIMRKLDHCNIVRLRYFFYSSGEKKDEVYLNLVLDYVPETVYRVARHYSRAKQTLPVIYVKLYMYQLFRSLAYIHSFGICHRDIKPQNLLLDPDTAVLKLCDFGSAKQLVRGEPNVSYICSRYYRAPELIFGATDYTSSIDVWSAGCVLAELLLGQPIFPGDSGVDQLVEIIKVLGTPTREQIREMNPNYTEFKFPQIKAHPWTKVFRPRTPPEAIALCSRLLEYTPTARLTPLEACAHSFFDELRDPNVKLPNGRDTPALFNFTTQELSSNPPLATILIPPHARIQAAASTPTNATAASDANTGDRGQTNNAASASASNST

For `C[C@H]1[C@H](C)CC[C@]2(C(=O)O)CC[C@]3(C)C(=CC[C@@H]4[C@@]5(C)CC[C@H](O)C(C)(C)[C@@H]5CC[C@]43C)[C@H]12`, the fold change (FC) in data set [1] was 2; in data set [2], 2.2 to 4.8; in data set [3] it was 1.5 to 3.5; in the data set listed under Rattus norvegicus it was 2.2 to 3.5. This compound also displayed an inhibition in data set [4] of 18 to 32%.

Take `COc1cc(/C=C/C(=O)O[C@H]2[C@H](OC(C)=O)C[C@]3(C)[C@H]4CC=C5[C@H]6[C@](C(=O)O)(CC[C@@H](C)[C@@]6(C)O)CC[C@@]5(C)[C@]4(C)CC[C@H]3C2(C)C)ccc1O`: the fold change (FC) in [1] is 2; in data set [2], 2.2 to 4.8; in data set [3], 1.5 to 3.5; in the data set filed under Rattus norvegicus, 2.2 to 3.5. In [5], inhibition was half-maximal at 4.8 µM (IC50). This compound yielded an inhibition in [4] of 18 to 32%. Further, the midpoint of the response in data set [6], the EC50, lay at 4.1 µM.

Regarding `CC[C@H](/C=C/[C@@H](C)[C@H]1CC[C@H]2[C@@H]3CC=C4C[C@@H](O)CC[C@]4(C)[C@H]3CC[C@]12C)C(C)C` [STIGMASTEROL], the solubility entry in [7] is “Insoluble”.

`NC(=O)c1ncn([C@@H]2O[C@H](CO)[C@@H](O)[C@H]2O)c1N` registered a fold change (FC) in data set [1] of 2.

As to `CC[C@H](CC[C@@H](C)[C@H]1CC[C@H]2[C@@H]3CC=C4C[C@@H](O)CC[C@]4(C)[C@H]3CC[C@]12C)C(C)C` [BETA-SITOSTEROL], the solubility entry in [7] is recorded as “Insoluble”.

Turning to `COc1cc(/C=C/C(=O)O[C@H]2[C@H](O)C[C@]3(C)[C@H]4CC=C5[C@H]6[C@](C(=O)O)(CC[C@@H](C)[C@@]6(C)O)CC[C@@]5(C)[C@]4(C)CC[C@H]3C2(C)C)ccc1O`, the fold change (FC) is 2.2 to 4.8 in [2], 1.5 to 3.5 in data set [3], 2.2 to 3.5 in the data set listed under Rattus norvegicus and 1.8 in data set [8]. Besides, the inhibition in data set [4] fell in the range of 18 to 32%.
